Where a SMILES comes first, the peptide text is derived from it. [ ]: non-standard residue; d: D form. ξ: configuration not given here. ξTic = O=C(O)C1Cc2ccccc2CN1; Aib = CC(C)(N)C(=O)O
Assays:
[1] = molecular target: T1, Pituitary adenylate cyclase-activating polypeptide type I receptor (Homo sapiens, UniProt P41586); assay: Displacement of [125I]Ac-PACAP27 from human recombinant PAC1 receptor expressed in CHO cells by gamma- counter; assay type: cell-based
Target sequence in this assay (P41586 whole entry): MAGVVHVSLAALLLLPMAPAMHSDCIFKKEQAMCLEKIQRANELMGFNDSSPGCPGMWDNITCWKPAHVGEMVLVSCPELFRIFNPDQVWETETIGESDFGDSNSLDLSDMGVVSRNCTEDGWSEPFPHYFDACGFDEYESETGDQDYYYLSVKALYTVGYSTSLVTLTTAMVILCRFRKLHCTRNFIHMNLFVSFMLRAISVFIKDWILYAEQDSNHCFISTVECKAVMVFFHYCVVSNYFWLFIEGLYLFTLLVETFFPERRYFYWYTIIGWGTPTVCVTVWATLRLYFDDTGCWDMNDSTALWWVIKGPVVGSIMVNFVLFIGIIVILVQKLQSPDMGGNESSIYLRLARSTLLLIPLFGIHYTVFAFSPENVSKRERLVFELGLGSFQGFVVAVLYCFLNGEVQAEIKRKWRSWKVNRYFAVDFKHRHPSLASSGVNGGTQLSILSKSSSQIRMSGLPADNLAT

[2] = molecular target: T1, Pituitary adenylate cyclase-activating polypeptide type I receptor; assay: Agonist activity at human recombinant PAC1 receptor expressed in CHO cells assessed as PACAP38-induced calcium mobilization by FLIPR assay; assay type: functional, cell-based
In short: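 CHO cells stably expressing recombinant human PAC1, plated 24 h before assay, loaded with fluo-4 AM for 60 min at 37 °C in the dark, then rinsed into HBSS for 15 min at 37 °C. EC50 and efficacy came from nonlinear regression; 4-10 independent assays in duplicate.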
Target sequence in this assay (P41586 whole entry): as above

[3] = molecular target: T1, Pituitary adenylate cyclase-activating polypeptide type I receptor; assay: Agonist activity at human recombinant PAC1 receptor expressed in CHO cells assessed as PACAP38-induced calcium mobilization by FLIPR assay relative to PACAP38; assay type: functional, cell-based
In short: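 CHO cells stably expressing recombinant human PAC1, plated 24 h before assay, loaded with fluo-4 AM for 60 min at 37 °C in the dark, then rinsed into HBSS for 15 min at 37 °C. Peptide was added 18 s into a 150 s read (ex 480/em 525 nm), at final concentrations of 1 × 10-12 to 1 × 10^-5 M. Response was normalised to 1 × 10^-5 M PACAP38 on each plate. EC50 and efficacy came from nonlinear regression; 4-10 independent assays in duplicate.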
Target sequence in this assay (P41586 21-468 limits assumed): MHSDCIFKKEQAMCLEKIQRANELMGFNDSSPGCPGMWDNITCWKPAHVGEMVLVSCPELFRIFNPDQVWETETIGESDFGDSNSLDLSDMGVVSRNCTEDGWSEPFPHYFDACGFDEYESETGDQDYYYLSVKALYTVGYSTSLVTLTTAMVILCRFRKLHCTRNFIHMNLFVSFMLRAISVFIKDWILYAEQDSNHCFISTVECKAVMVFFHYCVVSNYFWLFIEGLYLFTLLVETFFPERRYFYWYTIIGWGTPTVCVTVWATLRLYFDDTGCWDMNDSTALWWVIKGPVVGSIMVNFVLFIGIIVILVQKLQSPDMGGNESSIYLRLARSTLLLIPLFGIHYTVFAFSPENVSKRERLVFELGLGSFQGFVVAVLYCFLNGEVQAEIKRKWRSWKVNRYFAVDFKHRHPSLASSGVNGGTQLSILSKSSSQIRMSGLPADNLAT

Row | SMILES | IC50 [1] [nM] | EC50 [2] [nM] | Emax [3] [%]
1 | CSCC[C@H](NC(=O)[C@H](CCC(N)=O)NC(=O)[C@H](CCCCN)NC(=O)[C@H](CCCNC(=N)N)NC(=O)[C@H](Cc1ccc(O)cc1)NC(=O)[C@H](CCCNC(=N)N)NC(=O)[C@H](CO)NC(=O)[C@H](Cc1ccc(O)cc1)NC(=O)[C@H](CO)NC(=O)[C@H](CC(=O)O)NC(=O)[C@@H](NC(=O)[C@H](Cc1ccccc1)NC(=O)[C@H](CC(C)C)N1CC[C@H](NC(=O)[C@H](CC(=O)O)NC(=O)[C@H](CO)NC(=O)[C@@H](N)Cc2cnc[nH]2)C1=O)[C@@H](C)O)C(=O)N[C@@H](C)C(=O)N[C@H](C(=O)N[C@@H](CCCCN)C(=O)N[C@@H](CCCCN)C(=O)N[C@@H](Cc1ccc(O)cc1)C(=O)N[C@@H](CC(C)C)C(=O)N[C@@H](C)C(=O)N[C@@H](C)C(=O)N[C@H](C(=O)N[C@@H](CC(C)C)C(=O)NCC(=O)N[C@@H](CCCCN)C(=O)N[C@@H](CCCNC(=N)N)C(=O)N[C@@H](Cc1ccc(O)cc1)C(=O)N[C@@H](CCCCN)C(=O)N[C@@H](CCC(N)=O)C(=O)N[C@@H](CCCNC(=N)N)C(=O)N[C@H](C(=O)N[C@@H](CCCCN)C(=O)N[C@@H](CC(N)=O)C(=O)N[C@@H](CCCCN)C(N)=O)C(C)C)C(C)C)C(C)C | 775 | 2480 | 38.2
2 | CC[C@H](C)[C@H](NC(=O)[C@H](C)NC(=O)[C@H](CC(=O)O)NC(=O)[C@H](CO)NC(=O)[C@@H](N)Cc1cnc[nH]1)C(=O)N[C@@H](Cc1ccccc1)C(=O)N[C@H](C(=O)N[C@@H](CC(=O)O)C(=O)N[C@@H](CO)C(=O)N[C@@H](Cc1ccc(O)cc1)C(=O)N[C@@H](CO)C(=O)N[C@@H](CCCNC(=N)N)C(=O)N[C@@H](Cc1ccc(O)cc1)C(=O)N[C@@H](CCCNC(=N)N)C(=O)N[C@@H](CCCCN)C(=O)N[C@@H](CCC(N)=O)C(=O)N[C@@H](CCSC)C(=O)N[C@@H](C)C(=O)N[C@H](C(=O)N[C@@H](CCCCN)C(=O)N[C@@H](CCCCN)C(=O)N[C@@H](Cc1ccc(O)cc1)C(=O)N[C@@H](CC(C)C)C(=O)N[C@@H](C)C(=O)N[C@@H](C)C(=O)N[C@H](C(=O)N[C@@H](CC(C)C)C(N)=O)C(C)C)C(C)C)[C@@H](C)O | 9.1 | 20.8 | 105
3 | CC[C@H](C)[C@H](NC(=O)CNC(=O)[C@H](CC(=O)O)NC(=O)[C@H](CO)NC(=O)[C@@H](N)Cc1cnc[nH]1)C(=O)N1Cc2ccccc2CC1C(=O)N[C@H](C(=O)N[C@@H](CC(=O)O)C(=O)N[C@@H](CO)C(=O)N[C@@H](Cc1ccc(O)cc1)C(=O)N[C@@H](CO)C(=O)N[C@@H](CCCNC(=N)N)C(=O)N[C@@H](Cc1ccc(O)cc1)C(=O)N[C@@H](CCCNC(=N)N)C(=O)N[C@@H](CCCCN)C(=O)N[C@@H](CCC(N)=O)C(=O)N[C@@H](CCSC)C(=O)N[C@@H](C)C(=O)N[C@H](C(=O)N[C@@H](CCCCN)C(=O)N[C@@H](CCCCN)C(=O)N[C@@H](Cc1ccc(O)cc1)C(=O)N[C@@H](CC(C)C)C(=O)N[C@@H](C)C(=O)N[C@@H](C)C(=O)N[C@H](C(=O)N[C@@H](CC(C)C)C(=O)NCC(=O)N[C@@H](CCCCN)C(=O)N[C@@H](CCCNC(=N)N)C(=O)N[C@@H](Cc1ccc(O)cc1)C(=O)N[C@@H](CCCCN)C(=O)N[C@@H](CCC(N)=O)C(=O)N[C@@H](CCCNC(=N)N)C(=O)N[C@H](C(=O)N[C@@H](CCCCN)C(=O)N[C@@H](CC(N)=O)C(=O)N[C@@H](CCCCN)C(N)=O)C(C)C)C(C)C)C(C)C)[C@@H](C)O (some centres not stated) (H-HSDGI[ξTic]TDSYSRYRKQMAVKKYLAAVLGKRYKQRVKNK-NH2) | 1420 | 4010 | 69.6
4 | CC[C@H](C)[C@H](NC(=O)CNC(=O)[C@H](CC(=O)O)NC(=O)[C@@H](CO)NC(=O)[C@@H](N)Cc1cnc[nH]1)C(=O)N[C@@H](Cc1ccccc1)C(=O)N[C@H](C(=O)N[C@@H](CC(=O)O)C(=O)N[C@@H](CO)C(=O)N[C@@H](Cc1ccc(O)cc1)C(=O)N[C@@H](CO)C(=O)N[C@@H](CCCNC(=N)N)C(=O)N[C@@H](Cc1ccc(O)cc1)C(=O)N[C@@H](CCCNC(=N)N)C(=O)N[C@@H](CCCCN)C(=O)N[C@@H](CCC(N)=O)C(=O)N[C@@H](CCSC)C(=O)N[C@@H](C)C(=O)N[C@H](C(=O)N[C@@H](CCCCN)C(=O)N[C@@H](CCCCN)C(=O)N[C@@H](Cc1ccc(O)cc1)C(=O)N[C@@H](CC(C)C)C(=O)N[C@@H](C)C(=O)N[C@@H](C)C(=O)N[C@H](C(=O)N[C@@H](CC(C)C)C(=O)NCC(=O)N[C@@H](CCCCN)C(=O)N[C@@H](CCCNC(=N)N)C(=O)N[C@@H](Cc1ccc(O)cc1)C(=O)N[C@@H](CCCCN)C(=O)N[C@@H](CCC(N)=O)C(=O)N[C@@H](CCCNC(=N)N)C(=O)N[C@H](C(=O)N[C@@H](CCCCN)C(=O)N[C@@H](CC(N)=O)C(=O)N[C@@H](CCCCN)C(N)=O)C(C)C)C(C)C)C(C)C)[C@@H](C)O | 6.6 | 4.1 | 90.5
5 | CC[C@H](C)[C@H](NC(=O)CNC(=O)[C@H](CC(=O)O)NC(=O)[C@H](CO)NC(=O)[C@@H](N)Cc1cncn1C)C(=O)N[C@@H](Cc1ccccc1)C(=O)N[C@H](C(=O)N[C@@H](CC(=O)O)C(=O)N[C@@H](CO)C(=O)N[C@@H](Cc1ccc(O)cc1)C(=O)N[C@@H](CO)C(=O)N[C@@H](CCCNC(=N)N)C(=O)N[C@@H](Cc1ccc(O)cc1)C(=O)N[C@@H](CCCNC(=N)N)C(=O)N[C@@H](CCCCN)C(=O)N[C@@H](CCC(N)=O)C(=O)N[C@@H](CCSC)C(=O)N[C@@H](C)C(=O)N[C@H](C(=O)N[C@@H](CCCCN)C(=O)N[C@@H](CCCCN)C(=O)N[C@@H](Cc1ccc(O)cc1)C(=O)N[C@@H](CC(C)C)C(=O)N[C@@H](C)C(=O)N[C@@H](C)C(=O)N[C@H](C(=O)N[C@@H](CC(C)C)C(N)=O)C(C)C)C(C)C)[C@@H](C)O | 15.6 | 52.5 | 96.9
6 | CC[C@H](C)[C@H](NC(=O)CNC(=O)[C@H](CC(=O)O)NC(=O)C(C)(C)NC(=O)[C@@H](N)Cc1cnc[nH]1)C(=O)N[C@@H](Cc1ccccc1)C(=O)N[C@H](C(=O)N[C@@H](CC(=O)O)C(=O)N[C@@H](CO)C(=O)N[C@@H](Cc1ccc(O)cc1)C(=O)N[C@@H](CO)C(=O)N[C@@H](CCCNC(=N)N)C(=O)N[C@@H](Cc1ccc(O)cc1)C(=O)N[C@@H](CCCNC(=N)N)C(=O)N[C@@H](CCCCN)C(=O)N[C@@H](CCC(N)=O)C(=O)N[C@@H](CCSC)C(=O)N[C@@H](C)C(=O)N[C@H](C(=O)N[C@@H](CCCCN)C(=O)N[C@@H](CCCCN)C(=O)N[C@@H](Cc1ccc(O)cc1)C(=O)N[C@@H](CC(C)C)C(=O)N[C@@H](C)C(=O)N[C@@H](C)C(=O)N[C@H](C(=O)N[C@@H](CC(C)C)C(N)=O)C(C)C)C(C)C)[C@@H](C)O | 9.5 | 10.1 | 104
7 | CC[C@H](C)[C@H](NC(=O)CNC(=O)[C@H](CC(=O)O)NC(=O)[C@H](CO)NC(=O)[C@@H](N)Cc1cnc[nH]1)C(=O)N[C@@H](Cc1ccc(O)cc1)C(=O)N[C@H](C(=O)N[C@@H](CC(=O)O)C(=O)N[C@@H](CO)C(=O)N[C@@H](Cc1ccc(O)cc1)C(=O)N[C@@H](CO)C(=O)N[C@@H](CCCNC(=N)N)C(=O)N[C@@H](Cc1ccc(O)cc1)C(=O)N[C@@H](CCCNC(=N)N)C(=O)N[C@@H](CCCCN)C(=O)N[C@@H](CCC(N)=O)C(=O)N[C@@H](CCSC)C(=O)N[C@@H](C)C(=O)N[C@H](C(=O)N[C@@H](CCCCN)C(=O)N[C@@H](CCCCN)C(=O)N[C@@H](Cc1ccc(O)cc1)C(=O)N[C@@H](CC(C)C)C(=O)N[C@@H](C)C(=O)N[C@@H](C)C(=O)N[C@H](C(=O)N[C@@H](CC(C)C)C(N)=O)C(C)C)C(C)C)[C@@H](C)O | 7.9 | 7.7 | 108
8 | CC[C@H](C)[C@H](NC(=O)C(C)(C)NC(=O)[C@H](CC(=O)O)NC(=O)[C@H](CO)NC(=O)[C@@H](N)Cc1cnc[nH]1)C(=O)N[C@@H](Cc1ccccc1)C(=O)N[C@H](C(=O)N[C@@H](CC(=O)O)C(=O)N[C@@H](CO)C(=O)N[C@@H](Cc1ccc(O)cc1)C(=O)N[C@@H](CO)C(=O)N[C@@H](CCCNC(=N)N)C(=O)N[C@@H](Cc1ccc(O)cc1)C(=O)N[C@@H](CCCNC(=N)N)C(=O)N[C@@H](CCCCN)C(=O)N[C@@H](CCC(N)=O)C(=O)N[C@@H](CCSC)C(=O)N[C@@H](C)C(=O)N[C@H](C(=O)N[C@@H](CCCCN)C(=O)N[C@@H](CCCCN)C(=O)N[C@@H](Cc1ccc(O)cc1)C(=O)N[C@@H](CC(C)C)C(=O)N[C@@H](C)C(=O)N[C@@H](C)C(=O)N[C@H](C(=O)N[C@@H](CC(C)C)C(=O)NCC(=O)N[C@@H](CCCCN)C(=O)N[C@@H](CCCNC(=N)N)C(=O)N[C@@H](Cc1ccc(O)cc1)C(=O)N[C@@H](CCCCN)C(=O)N[C@@H](CCC(N)=O)C(=O)N[C@@H](CCCNC(=N)N)C(=O)N[C@H](C(=O)N[C@@H](CCCCN)C(=O)N[C@@H](CC(N)=O)C(=O)N[C@@H](CCCCN)C(N)=O)C(C)C)C(C)C)C(C)C)[C@@H](C)O (H-HSD[Aib]IFTDSYSRYRKQMAVKKYLAAVLGKRYKQRVKNK-NH2) | 9.2 | 3.3 | 84
9 | CC[C@H](C)[C@H](NC(=O)CNC(=O)[C@H](CC(=O)O)NC(=O)[C@H](CO)NC(=O)[C@H](Cc1cnc[nH]1)NC(C)=O)C(=O)N[C@@H](Cc1ccccc1)C(=O)N[C@H](C(=O)N[C@@H](CC(=O)O)C(=O)N[C@@H](CO)C(=O)N[C@@H](Cc1ccc(O)cc1)C(=O)N[C@@H](CO)C(=O)N[C@@H](CCCNC(=N)N)C(=O)N[C@@H](Cc1ccc(O)cc1)C(=O)N[C@@H](CCCNC(=N)N)C(=O)N[C@@H](CCCCN)C(=O)N[C@@H](CCC(N)=O)C(=O)N[C@@H](CCSC)C(=O)N[C@@H](C)C(=O)N[C@H](C(=O)N[C@@H](CCCCN)C(=O)N[C@@H](CCCCN)C(=O)N[C@@H](Cc1ccc(O)cc1)C(=O)N[C@@H](CC(C)C)C(=O)N[C@@H](C)C(=O)N[C@@H](C)C(=O)N[C@H](C(=O)N[C@@H](CC(C)C)C(N)=O)C(C)C)C(C)C)[C@@H](C)O | 8.2 | 9.7 | 96.3
